Assay results from ChEMBL document CHEMBL3091328, “Synthesis, DNA-binding abilities and anticancer activities of triazole-pyrrolo[2,1-c][1,4]benzodiazepines hybrid scaffolds” (Bioorg Med Chem Lett, 2013).
Active and inactive are the calls of the source. The calls are words filed in the database; no cut-off is given here.

Tests used:
[1] = test system: B16; test: Cytotoxicity against mouse B16 cells assessed as cell survival at 5 uM after 24 hrs by MTT assay relative to control; assay type: functional; settings: B16, 24 h, read-out: Survival
Method in brief: (§1)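 Cells exposed to agent at 5 µM for 24 h, then growth and viability measured by MTT assay. Survival given as percent of untreated control.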

[2] = Cytotoxicity against human RPMI7951 cells assessed as cell survival at 5 uM after 24 hrs by MTT assay relative to control; assay type: functional; settings: RPMI-7951, 24 h, read-out: Survival; method in brief: as §1
[3] = test system: A-375; test: Cell cycle arrest in human A375 cells assessed as accumulation at sub-G1 phase after 24 hrs by propidium iodide staining-based flow cytometry (reference value: 7.7 +/- 0.1%); assay type: functional
[4] = Cytotoxicity against human skin fibroblasts assessed as cell survival at 5 uM after 24 hrs by MTT assay relative to control; set-up: species or system Skin fibroblast; settings: read-out: Survival; method in brief: as §1
[5] = test system: Ca9-22; test: Cytotoxicity against human Ca9-22 cells assessed as cell survival at 5 uM after 24 hrs by MTT assay relative to control; assay type: functional; settings: Ca9-22, 24 h, read-out: Survival; method in brief: as §1
[6] = test system: A-375; test: Cell cycle arrest in human A375 cells assessed as accumulation at G1 phase after 24 hrs by propidium iodide staining-based flow cytometry (reference value: 65.3 +/- 0.1%); assay type: functional
[7] = test system: HEK-293T; test: Cytotoxicity against human 293T cells assessed as cell survival at 5 uM after 24 hrs by MTT assay relative to control; assay type: functional; settings: read-out: Survival; method in brief: as §1
[8] = test system: A-375; test: Cell cycle arrest in human A375 cells assessed as accumulation at G2/M phase after 24 hrs by propidium iodide staining-based flow cytometry (reference value: 15.2 +/- 0.6%); assay type: functional
[9] = test system: A-375; test: Cytotoxicity against human A375 cells assessed as cell survival at 1 to 5 uM after 12 hrs by MTT assay relative to control; assay type: functional, cell-based
Method in brief: (§2)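 A375 cells seeded at 10,000 per well, attached overnight, then exposed in triplicate to 0, 1, 3 or 5 μM for 0, 12 or 24 h; viability by MTT absorbance versus untreated control; IC50 taken as mean of dose-response curves from three experiments.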

[10] = test system: A-375; test: Cytotoxicity against human A375 cells assessed as cell survival at 5 uM after 24 hrs by MTT assay relative to control; assay type: functional; settings: A-375, 24 h, read-out: Survival; method in brief: as §1
[11] = test system: A2058; test: Cytotoxicity against human A2058 cells assessed as cell survival at 5 uM after 24 hrs by MTT assay relative to control; assay type: functional; settings: A2058, 24 h, read-out: Survival; method in brief: as §1
[12] = test system: A-375; test: Cell cycle arrest in human A375 cells assessed as accumulation at S phase after 24 hrs by propidium iodide staining-based flow cytometry (reference value: 11.8 +/- 0.1%); assay type: functional
[13] = test system: A549; test: Cytotoxicity against human A549 cells assessed as cell survival at 5 uM after 24 hrs by MTT assay relative to control; assay type: functional; settings: A549, 24 h, read-out: Survival; method in brief: as §1
[14] = test system: A-375; test: Induction of apoptosis in human A375 cells assessed as decrease in Bcl-2 protein level at 5 uM after 24 hrs by Western blotting analysis; assay type: functional, cell-based
Method in brief: (§3)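 Lysates from A375 cells exposed 24 h to 5 μM, or to a range of concentrations, immunoblotted with specific antibodies against Bcl-2, Bcl-xL, Bax, Bad, caspase-3 and PARP; actin probed as loading control; three separate experiments.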

[15] = test system: A-375; test: Induction of apoptosis in human A375 cells assessed as decrease in Bcl-XL protein level at 5 uM after 24 hrs by Western blotting analysis; assay type: functional, cell-based; method in brief: as §3
[16] = test system: A-375; test: Cytotoxicity against human A375 cells assessed as cell survival at 1 to 5 uM by MTT assay relative to control; assay type: functional, cell-based; settings: TDE = time-dependent effect; method in brief: as §2
[17] = test system: A-375; test: Upregulation of p27 mRNA expression in human A375 cells at 5 uM after 24 hrs by RT-PCR analysis; assay type: functional, cell-based
Method in brief: (§4)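 A375 cells treated 24 h at 5 μM; p53, p21, p27 and cyclin D1 transcripts quantified by qPCR, normalised to β-actin in each sample, compared with control.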

[18] = test system: A-375; test: Induction of apoptosis in human A375 cells assessed as increase in Bax protein level at 5 uM after 24 hrs by Western blotting analysis; assay type: functional, cell-based; method in brief: as §3
[19] = test system: A-375; test: Induction of apoptosis in human A375 cells assessed as increase in Bad protein level at 5 uM after 24 hrs by Western blotting analysis; assay type: functional, cell-based; method in brief: as §3
[20] = test system: A-375; test: Induction of apoptosis in human A375 cells at 5 uM after 24 hrs by AnnexinV-FITC/propidium iodide staining-based fluorimetric analysis (reference value: 2.6%); assay type: functional
[21] = test system: A-375; test: Cytotoxicity against human A375 cells assessed as cell survival after 12 to 24 hrs by MTT assay relative to control; assay type: functional, cell-based; method in brief: as §2
[22] = test system: A-375; test: Downregulation of cyclin D1 mRNA expression in human A375 cells at 5 uM after 24 hrs by RT-PCR analysis; assay type: functional, cell-based; method in brief: as §4
[23] = test system: A-375; test: Upregulation of p21 mRNA expression in human A375 cells at 5 uM after 24 hrs by RT-PCR analysis; assay type: functional, cell-based; method in brief: as §4
[24] = test system: A-375; test: Upregulation of p53 mRNA expression in human A375 cells at 5 uM after 24 hrs by RT-PCR analysis; assay type: functional, cell-based; method in brief: as §4
[25] = test system: A-375; test: Induction of apoptosis in human A375 cells assessed as increase in Bax protein level after 24 hrs by Western blotting analysis; assay type: functional, cell-based; method in brief: as §3
[26] = test system: A-375; test: Induction of apoptosis in human A375 cells assessed as increase in Bad protein level after 24 hrs by Western blotting analysis; assay type: functional, cell-based; method in brief: as §3
[27] = test system: A-375; test: Induction of apoptosis in human A375 cells assessed as cleavage of caspase-3 after 24 hrs by Western blotting analysis; assay type: functional, cell-based; method in brief: as §3
[28] = test system: Escherichia coli; test: Binding affinity to Escherichia coli pBR322 DNA assessed as DNA unwinding at 10 to 1000 uM after 12 hrs by agarose gel electrophoresis
Method in brief: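 Negatively supercoiled pBR322 plasmid (0.4 μg) incubated 12 h in TE buffer with increasing compound concentrations (0–1000 μM); samples run 2.5 h on 1% agarose gel; unwinding read as reduced mobility.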

[29] = test system: A-375; test: Induction of apoptosis in human A375 cells assessed as decrease in Bcl-2 protein level after 24 hrs by Western blotting analysis; assay type: functional, cell-based; method in brief: as §3
[30] = test system: A-375; test: Induction of apoptosis in human A375 cells assessed as decrease in Bcl-XL protein level after 24 hrs by Western blotting analysis; assay type: functional, cell-based; method in brief: as §3
[31] = test system: A-375; test: Induction of apoptosis in human A375 cells assessed as cleavage of PARP after 24 hrs by Western blotting analysis; assay type: functional, cell-based; method in brief: as §3

SMILES | viability at 5 µM [1] [%] | viability at 5 µM [2] [%] | Activity [3] [%] | viability at 24 h, 5 µM [4] [%] | viability at 5 µM [5] [%] | Activity [6] [%] | viability at 5 µM [7] [%] | Activity [8] [%] | Activity [9] | viability at 5 µM [10] [%] | viability at 5 µM [11] [%] | Activity [12] [%] | viability at 5 µM [13] [%] | Activity [14] | Activity [15] | Activity [16] | Activity [17] | Activity [18] | Activity [19] | Activity [20] [%] | other results
COc1cc2c(cc1OC/C=C/Cn1cc(-c3ccccc3)nn1)N=C[C@@H]1CCCN1C2=O | 33.9 | 79.1 | 7 | 93 | 61.2 | 77.8 | 78 | 5.5 | inactive | 69.6 | 53.3 | 9.7 | 70 | – | – | – | – | – | – | – | –
COc1ccc(-c2cn(C/C=C\COc3cc4c(cc3OC)C(=O)N3CCC[C@H]3C=N4)nn2)cc1 | 62.8 | 66.4 | 7.1 | 90.3 | 55.5 | 82.3 | 46.7 | 3.4 | inactive | 38.7 | 42 | 7.2 | 98.2 | Active | Active | tde | Active | Active | Active | 12.1 | Activity [21]: Dose-dependent effect; Activity [22]: Active; Activity [23]: Active; Activity [24]: Active
COc1ccc(-c2cn(C/C=C/COc3cc4c(cc3OC)C(=O)N3CCC[C@H]3C=N4)nn2)cc1 | 75.2 | 80.1 | 13.9 | 104 | 84.1 | 73.6 | 40 | 5.1 | inactive | 69.2 | 49.2 | 7.4 | 81 | – | – | – | – | – | – | – | –
COc1cccc(-c2cn(C/C=C\COc3cc4c(cc3OC)C(=O)N3CCC[C@H]3C=N4)nn2)c1 | 74.2 | 65.3 | 7.7 | 90.4 | 50 | 82.3 | 42.8 | 3.3 | inactive | 48.4 | 40.7 | 6.7 | 100 | Active | Active | tde | Active | Active | Active | 16.4 | Activity [21]: Dose-dependent effect; Activity [22]: Active; Activity [23]: Active; Activity [24]: Active
COc1cc2c(cc1O)N=C[C@@H]1CCCN1C2=O | 66.8 | 61.6 | – | 89.7 | 94.4 | – | 55.2 | – | – | 52.2 | 54.8 | – | 85.4 | – | – | – | – | – | – | – | –
COc1cc2c(cc1OC/C=C\Cn1cc(-c3ccccc3)nn1)N=C[C@@H]1CCCN1C2=O | 33.9 | 55.9 | 8.9 | 87.7 | 25.6 | 83 | 74.1 | 2.2 | inactive | 22.4 | 45.7 | 5.9 | 65.6 | Active | Active | tde | Active | Active | Active | 23.1 | Activity [25]: Dose-dependent effect; Activity [26]: Dose-dependent effect; Activity [21]: Dose-dependent effect; Activity [27]: Dose-dependent effect; Activity [22]: Active; Activity [28]: Active; Activity [29]: Dose-dependent effect; Activity [23]: Active; Activity [30]: Dose-dependent effect; Activity [31]: Dose-dependent effect; Activity [24]: Active
COc1cc2c(cc1OC/C=C\Cn1cc(-c3ccccc3OC)nn1)N=C[C@@H]1CCCN1C2=O | 66.3 | 75.1 | 11.7 | 84.7 | 105 | 81.9 | 51.1 | 1.3 | inactive | 58.4 | 63.1 | 5.1 | 102 | Active | Active | tde | Active | Active | Active | 11.1 | Activity [21]: Dose-dependent effect; Activity [22]: Active; Activity [23]: Active; Activity [24]: Active
COc1cc2c(cc1OC/C=C/Cn1cc(-c3ccccc3OC)nn1)N=C[C@@H]1CCCN1C2=O | 98.9 | 83 | 17.3 | 100 | 95.6 | 69.5 | 55 | 5.1 | inactive | 58.4 | 57.9 | 8.1 | 91 | – | – | – | – | – | – | – | –
COc1cccc(-c2cn(C/C=C/COc3cc4c(cc3OC)C(=O)N3CCC[C@H]3C=N4)nn2)c1 | 107 | 87.2 | 17.6 | 107 | 97.5 | 71.4 | 40 | 3.5 | inactive | 58.3 | 62.8 | 7.5 | 86 | – | – | – | – | – | – | – | –
